Values after ≈ are worked out from the molar mass of the structure shown. Active and inactive are the calls of the source. The rule behind the calls is not given here.
Experiments:
Mus musculus [1] = organism: Mus musculus; experiment: Compound was evaluated for the induction of cytotoxic macrophages at concentration of 1 ug/mL; assay type: functional
Summary of the method: (§1)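 Peptone-elicited peritoneal macrophages were taken from C3Heb/FeJ mice (6–8 weeks) 3 days after ip peptone broth. About 4 × 10^5 cells per well were made adherent (90 min) and washed. Compound (3 mg/mL Me2SO stock, diluted in RPMI-1640 + 20% FCS) was added with 4 × 10^4 P815 mastocytoma cells, about 10:1 macrophage:target, at 37 °C, 5% CO2. After 48 h, nonadherent cells were counted by trypan blue. % cytotoxicity = (A−B)/A × 100, corrected for direct drug toxicity on targets. Mean of three experiments.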

CCRF-CEM = experiment: In vitro inhibition of CCRF-CEM cell proliferation; assay type: functional, cell-based; details: Homo sapiens
Summary of the method: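 Human leukaemia CCRF-CEM cells were grown in RPMI 1640 with 10% dialysed FBS, 16 mM HEPES and 8 mM MOPS, at 4.8 × 10^4 cells per well, in duplicate with several concentrations. Compounds came from a 4 mg/mL Me2SO (or ethanol) stock. After 72 h of continuous exposure (5% CO2), cells were counted on a Coulter counter. IC50 was read from dose–response curves against untreated controls.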

Mus musculus [2] = organism: Mus musculus; experiment: Compound was evaluated for the induction of cytotoxic macrophages at concentration of 0.1 ug/mL; assay type: functional; summary of the method: as §1
X5563 [3] = experiment: Compound was tested in vivo for inhibition of tumor growth of X5,563 myeloma at dose of 25 mg/kg; Number of toxic deaths over total number of mice per group (T/C), 0/10; assay type: functional; details: Mus musculus
X5563 [4] = experiment: Compound was tested in vivo for inhibition of tumor growth of X5,563 myeloma at dose of 17 mg/kg; Number of toxic deaths over total number of mice per group (T/C), 1/10; assay type: functional; details: Mus musculus
Mus musculus [5] = organism: Mus musculus; experiment: Compound was evaluated for the induction of cytotoxic macrophages at concentration of 0.01 ug/mL; assay type: functional; summary of the method: as §1
X5563 [6] = experiment: Compound was tested in vivo for inhibition of tumor growth of X5,563 myeloma at dose of 35 mg/kg; Number of toxic deaths over total number of mice per group (T/C), 2/9; assay type: functional; details: Mus musculus
X5563 [7] = experiment: Compound was tested in vivo for inhibition of tumor growth of X5,563 myeloma at dose of 17 mg/kg; Number of toxic deaths over total number of mice per group (T/C), 0/10; assay type: functional; details: Mus musculus
X5563 [8] = experiment: Compound was tested in vivo for inhibition of tumor growth of X5,563 myeloma at dose of 25 mg/kg; Number of toxic deaths over total number of mice per group (T/C), 0/9; assay type: functional; details: Mus musculus
X5563 [9] = experiment: Compound was tested in vivo for inhibition of tumor growth of X5,563 myeloma at dose of 35 mg/kg; Number of toxic deaths over total number of mice per group (T/C), 0/9; assay type: functional; details: Mus musculus
X5563 [10] = experiment: Compound was tested in vivo for inhibition of tumor growth of X5,563 myeloma at dose of 25 mg/kg; Number of toxic deaths over total number of mice per group (T/C), 2/10; assay type: functional; details: Mus musculus
X5563 [11] = experiment: Compound was tested in vivo for inhibition of tumor growth of X5,563 myeloma at dose of 50 mg/kg; Number of toxic deaths over total number of mice per group (T/C), 9/10; assay type: functional; details: Mus musculus
[12] = Compound was tested in vivo for inhibition of tumor growth of X5,563 myeloma at dose of 35 mg/kg; Number of toxic deaths over total number of mice per group (T/C), 3/10; assay type: functional; details: Mus musculus, X5563
X5563 [13] = experiment: Compound was tested in vivo for inhibition of tumor growth of X5,563 myeloma at dose of 70 mg/kg; Number of toxic deaths over total number of mice per group (T/C), 9/10; assay type: functional; details: Mus musculus
X5563 [14] = experiment: Compound was tested in vivo for inhibition of tumor growth of X5,563 myeloma at dose of 50 mg/kg; Number of toxic deaths over total number of mice per group (T/C), 1/10; assay type: functional; details: Mus musculus
X5563 [15] = experiment: Compound was tested in vivo for inhibition of tumor growth of X5,563 myeloma at dose of 70 mg/kg; Number of toxic deaths over total number of mice per group (T/C), 2/10; assay type: functional; details: Mus musculus
X5563 [16] = experiment: Compound was tested in vivo for inhibition of tumor growth of X5,563 myeloma at dose of 35 mg/kg; Number of toxic deaths over total number of mice per group (T/C), 4/10; assay type: functional; details: Mus musculus
X5563 [17] = experiment: Compound was tested in vivo for inhibition of tumor growth of X5,563 myeloma at dose of 17 mg/kg; Number of toxic deaths over total number of mice per group (T/C), 3/10; assay type: functional; details: Mus musculus
X5563 [18] = experiment: Compound was tested in vivo for inhibition of tumor growth of X5,563 myeloma at dose of 5 mg/kg; Number of toxic deaths over total number of mice per group (T/C), 4/10; assay type: functional; details: Mus musculus
[19] = Compound was evaluated for the antitumor activity against X5563 plasma cell myeloma for iv administration and days 4,8,12; Number of toxic deaths over total number of mice per group (T/C), 1/10 at dose of 50 mg/kg; assay type: functional; details: Mus musculus
P388 = experiment: Compound was evaluated for the antitumor activity against P-388 leukemia; Inactive; assay type: functional, cell-based; details: Mus musculus
Summary of the method: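 P-388 leukaemia: DBA/2 mice were inoculated ip with 1 × 10^6 cells. Compounds were suspended in 2.5% Emulphor in 0.9% saline and given as indicated. Mean life span of treated groups was compared with controls.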

M-5 = experiment: Compound was evaluated for the antitumor activity against M-5 ovarian carcinoma for ip administration and daily x 10; % day delay schedule.; assay type: functional, Mus musculus
6C3HED = experiment: Compound was evaluated for the antitumor activity against 6C3HED lymphosarcoma for ip administration and daily x 8 schedule; Number of toxic deaths over total number of mice per group (T/C), 0/10 at dose of 35 mg/kg; assay type: functional; details: Mus musculus, route intraperitoneal
[20] = Compound was evaluated for the antitumor activity against X5563 plasma cell myeloma for po administration and daily x 10 schedule; Number of toxic deaths over total number of mice per group (T/C), 0/10 at dose of 50 mg/kg; assay type: functional; details: Mus musculus
[21] = Compound was evaluated for the antitumor activity against X5563 plasma cell myeloma for ip administration and days x10; Number of toxic deaths over total number of mice per group (T/C), 0/10 at dose of 25 mg/kg; assay type: functional; details: Mus musculus, route intraperitoneal
AC755 = experiment: Compound was evaluated for the antitumor activity against AC755 breast carcinoma for ip administration and daily x 10 schedule; Number of toxic deaths over total number of mice per group (T/C), 1/7 at dose of 25 mg/kg; assay type: functional; details: Mus musculus, route intraperitoneal
B16 = experiment: Compound was evaluated for the antitumor activity against B-16 melanoma; Inactive; assay type: functional, cell-based; details: Mus musculus
C6 = experiment: Compound was evaluated for the antitumor activity against C-6 colon for ip administration and daily x 10; 5-day delay schedule; Number of toxic deaths over total number of mice per group (T/C), 1/10 at dose of 17 mg/kg; assay type: functional; details: Mus musculus, 120 h, route intraperitoneal
X5563 [22] = experiment: Compound was tested in vivo for inhibition of tumor growth of X5,563 myeloma at dose of 25 mg/kg; Number of toxic deaths over total number of mice per group (T/C), 1/10; assay type: functional; details: Mus musculus
C-6 colon (Mus musculus) = experiment: Compound was evaluated for the antitumor activity against C-6 colon for ip administration and days 4,8,12; Number of toxic deaths over total number of mice per group (T/C), 1/10 at dose of 50 mg/kg
C3H = experiment: Compound was evaluated for the antitumor activity against C3H mammary carcinoma for ip administration and daily x 10 schedule; Number of toxic deaths over total number of mice per group (T/C), 1/10 at dose of 25 mg/kg; assay type: functional; details: Mus musculus, route intraperitoneal

For CCCCCCCCCCC(COP(=O)([O-])OCC[N+](C)(C)C)OCC (centres undefined), the Macrophage cytotoxicity (Mus musculus [1]) was 32%, the IC50 (CCRF-CEM) was 55 µg/mL (≈ 139 µM) and the Macrophage cytotoxicity (Mus musculus [2]) was 2%. It also gave an inhibition in vivo at 25 mg/kg (X5563 [3]) of 39%, an inhibition in vivo at 17 mg/kg (X5563 [4]) of 41% and a Macrophage cytotoxicity (Mus musculus [5]) of 1%. For the same compound, the inhibition in vivo at 35 mg/kg (X5563 [6]) was 45%.
In the case of CCCCCCC(COP(=O)([O-])OCC[N+](C)(C)C)OCC (centres undefined), the Macrophage cytotoxicity (Mus musculus [1]) is reported as 0%, the IC50 (CCRF-CEM) is reported as over 200 µg/mL and the inhibition in vivo at 17 mg/kg (X5563 [7]) is reported as 17%. It also gave a Macrophage cytotoxicity (Mus musculus [2]) of 0%, an inhibition in vivo at 25 mg/kg (X5563 [8]) of 16% and an inhibition in vivo at 35 mg/kg (X5563 [9]) of 17%. For the same compound, the Macrophage cytotoxicity (Mus musculus [5]) was 0%.
CCCCCCCCCCCCCCCCCC[C@H](COP(=O)([O-])OCC[N+](C)(C)C)OC(C)=O gave an inhibition in vivo at 25 mg/kg (X5563 [10]) of 39%, a Macrophage cytotoxicity (Mus musculus [1]) of 23% and an inhibition in vivo at 50 mg/kg (X5563 [11]) of 100%. For the same compound, the IC50 (CCRF-CEM) was 0.9 µg/mL (≈ 1.73 µM), the inhibition in vivo at 17 mg/kg (X5563 [7]) was 57% and the Macrophage cytotoxicity (Mus musculus [2]) was 0%. It also gave a Macrophage cytotoxicity (Mus musculus [5]) of 0% and an inhibition in vivo at 35 mg/kg [12] of 68%.
CCCCCCCC/C=C\CCCCCCCC(COP(=O)([O-])OCC[N+](C)(C)C)OCC (centres undefined) gave an inhibition in vivo at 70 mg/kg (X5563 [13]) of 67%, an IC50 (CCRF-CEM) of 1.6 µg/mL (≈ 3.25 µM) and an inhibition in vivo at 50 mg/kg (X5563 [14]) of 47%.
For CCCCCCCCCCCCCCCCCC[C@@H](O)COP(=O)([O-])OCC[N+](C)(C)C, the IC50 (CCRF-CEM) was over 20 µg/mL.
CCCCCCCCCCCCCCCCCCC(COP(=O)([O-])OCC[N+](C)(C)C)OC (centres undefined) showed an IC50 (CCRF-CEM) of 1.5 µg/mL (≈ 3.04 µM).
CCCCC/C=C\C/C=C\CCCCCCCC(COP(=O)([O-])OCC[N+](C)(C)C)OCC (centres undefined) gave an inhibition in vivo at 70 mg/kg (X5563 [15]) of 31% and an IC50 (CCRF-CEM) of 6 µg/mL (≈ 12.3 µM).
For CCCCCCCCCCCCCCC(COP(=O)([O-])OCC[N+](C)(C)C)OCC (centres undefined), the inhibition in vivo at 25 mg/kg (X5563 [10]) was 17%, the inhibition in vivo at 35 mg/kg (X5563 [16]) was 80% and the IC50 (CCRF-CEM) was 5.4 µg/mL (≈ 12 µM). The inhibition in vivo at 17 mg/kg (X5563 [17]) was 7%.
CCCCCCCCCCCCCCCCOC[C@H](COP(=O)([O-])OCC[N+](C)(C)C)OCC showed a Macrophage cytotoxicity (Mus musculus [1]) of 31%, an IC50 (CCRF-CEM) of 2.9 µg/mL (≈ 5.69 µM) and a Macrophage cytotoxicity (Mus musculus [2]) of 5%. It also gave an inhibition in vivo at 5 mg/kg (X5563 [18]) of 18% and a Macrophage cytotoxicity (Mus musculus [5]) of 4%.
CCCCCCCCCCCCCCCCCCC(COP(=O)([O-])OCC[N+](C)(C)C)OCC (centres undefined) gave a Macrophage cytotoxicity (Mus musculus [1]) of 29%, an inhibition in vivo at 35 mg/kg (X5563 [16]) of 95% and an inhibition in vivo at 50 mg/kg [19] of 43%. The inhibition (P388) was “inactive”, the IC50 (CCRF-CEM) was 0.8 µg/mL (≈ 1.58 µM) and the Inhibition (M-5) was 22%. It also gave an inhibition in vivo at 17 mg/kg (X5563 [7]) of 65%, a Macrophage cytotoxicity (Mus musculus [2]) of 37% and an inhibition in vivo at 35 mg/kg (6C3HED) of 85%. It also gave an inhibition in vivo at 50 mg/kg [20] of 56%, an inhibition in vivo at 25 mg/kg [21] of 77% and an inhibition in vivo at 25 mg/kg (AC755) of 42%. For the same compound, the inhibition (B16) was “inactive”, the inhibition in vivo at 17 mg/kg (C6) was 56% and the inhibition in vivo at 25 mg/kg (X5563 [22]) was 80%. It also gave an inhibition in vivo at 50 mg/kg (C-6 colon (Mus musculus)) of 31%, a Macrophage cytotoxicity (Mus musculus [5]) of 1% and an inhibition in vivo at 25 mg/kg (C3H) of 37%.
For CCCCCCCCCCCCCCCCCCCCCCCC(COP(=O)([O-])OCC[N+](C)(C)C)OCC (centres undefined), the Macrophage cytotoxicity (Mus musculus [1]) was 0%, the Macrophage cytotoxicity (Mus musculus [2]) was 2% and the Macrophage cytotoxicity (Mus musculus [5]) was 0%.
